Measurements from ChEMBL document CHEMBL1156809, “Synthesis and anticonvulsant activities of (R)-N-(4'-substituted)benzyl 2-acetamido-3-methoxypropionamides” (J Med Chem, 2010).
Calls of active or inactive are those of the source. No cut-off for these calls is given here.

Assays:
[1] = system: Rattus norvegicus; test: Anticonvulsant activity against subcutaneous metrazole-induced seizures in albino Sprague-Dawley rat at 300 mg/kg, ip after 4 hrs; format: functional, organism-based; parameters: dose 300 mg/kg
[2] = Behavioral toxicity in po dosed albino Sprague-Dawley rat; format: organism-based; conditions: in vivo
Method in brief: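 Behavioral toxicity was recorded as observed effects in rats after oral administration, within the NINDS ASP screen.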

[3] = system: Mus musculus; test: Anticonvulsant activity against subcutaneous metrazole-induced seizures in albino CF1 mouse at 300 mg/kg, ip after 0.5 hrs; format: functional, organism-based; parameters: dose 300 mg/kg
Method in brief: (§1)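 Subcutaneous Metrazol seizure test under the NINDS ASP, using ip dosing to mice, typically at 300 mg/kg. Protection was assessed at 0.5 and 4 h.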

[4] = system: Mus musculus; test: Anticonvulsant activity against subcutaneous metrazole-induced seizures in albino CF1 mouse at 300 mg/kg, ip after 4 hrs; format: functional, organism-based; parameters: dose 300 mg/kg; method in brief: as §1
[5] = system: Rattus norvegicus; test: Anticonvulsant activity against subcutaneous metrazole-induced seizures in albino Sprague-Dawley rat at 300 mg/kg, ip after 0.5 hrs; format: functional, organism-based; parameters: dose 300 mg/kg
[6] = system: Rattus norvegicus; test: Anticonvulsant activity in po dosed albino Sprague-Dawley rat seizure model assessed as protection against hind limb extension by MES test; format: functional; conditions: Hindlimb
Method in brief: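 MES seizure protection was tested in Sprague Dawley rats dosed orally, through the NINDS ASP. The ED50 is expressed in mg/kg.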

[7] = Neurological toxicity in ip dosed albino CF1 mouse assessed as neurological impairment by rotarod test; format: organism-based; conditions: in vivo
Method in brief: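 Neurological impairment was measured with the rotorod test in mice dosed intraperitoneally. The median dose (TD50, mg/kg) was determined only for compounds with significant MES activity.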

[8] = system: Mus musculus; test: Anticonvulsant activity in ip dosed albino CF1 mouse seizure model assessed as protection against hind limb extension by MES test; format: functional; conditions: albino CF1, Hindlimb
Method in brief: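 Maximal electroshock seizure test run by the NINDS ASP (Stables and Kupferberg procedures). Compounds were given intraperitoneally to mice, and the ED50 for seizure protection is reported in mg/kg.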

[9] = system: Rattus norvegicus; test: Protective index, ratio of TD50 for po dosed albino Sprague-Dawley rat to ED50 for po dosed albino Sprague-Dawley rat; format: functional
Method in brief: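 Protective index was calculated as TD50/ED50 for the same species and route: mouse ip (rotorod TD50, MES ED50) and rat po.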

COC[C@H](NC(C)=O)C(=O)NCc1ccc(I)cc1
Activity [1]: inactive | TD50 [2]: > 30 mg/kg | Activity [3]: inactive | Activity [4]: inactive | Activity [5]: inactive | ED50 [6]: > 30 mg/kg | TD50 [7]: > 300 mg/kg | ED50 [8]: 100 mg/kg

CCc1ccc(CNC(=O)[C@@H](COC)NC(C)=O)cc1
Activity [1]: inactive | TD50 [2]: > 250 mg/kg | Activity [3]: inactive | Activity [4]: inactive | Activity [5]: inactive | ED50 [6]: 18 mg/kg | TD50 [7]: 30 mg/kg | ED50 [8]: 10 mg/kg | PI [9]: >14

COC[C@@H](NC(C)=O)C(=O)NCc1cccc(OC(F)(F)F)c1
Activity [1]: inactive | Activity [3]: inactive | Activity [4]: inactive | Activity [5]: inactive | TD50 [7]: 30 mg/kg | ED50 [8]: 10 mg/kg

COC[C@@H](NC(C)=O)C(=O)NCc1ccc(Cl)cc1Cl
ED50 [8]: 30 mg/kg

COC[C@@H](NC(C)=O)C(=O)NCc1ccc(C(=O)OC)cc1
Activity [1]: inactive | Activity [3]: inactive | Activity [4]: inactive | Activity [5]: inactive | TD50 [7]: > 300 mg/kg | ED50 [8]: 100 mg/kg

C#Cc1ccc(CNC(=O)[C@@H](COC)NC(C)=O)cc1
Activity [1]: inactive | TD50 [2]: > 250 mg/kg | Activity [3]: inactive | Activity [4]: inactive | Activity [5]: inactive | ED50 [6]: 3.4 mg/kg | ED50 [8]: 3 mg/kg | PI [9]: >74

COC[C@H](NC(C)=O)C(=O)NCc1ccc(N=[N+]=[N-])cc1
Activity [1]: inactive | TD50 [2]: > 30 mg/kg | Activity [3]: inactive | Activity [4]: inactive | Activity [5]: inactive | TD50 [7]: > 300 mg/kg | ED50 [8]: 100 mg/kg

COC[C@@H](NC(C)=O)C(=O)NCc1ccc(S(N)(=O)=O)cc1
Activity [1]: inactive | Activity [3]: inactive | Activity [4]: inactive | Activity [5]: inactive | TD50 [7]: > 300 mg/kg | ED50 [8]: > 300 mg/kg

COC[C@@H](NC(C)=O)C(=O)NCc1ccc(NC(=O)C(F)(F)F)cc1
Activity [1]: inactive | TD50 [2]: > 30 mg/kg | Activity [3]: inactive | Activity [4]: inactive | Activity [5]: inactive | ED50 [6]: > 30 mg/kg | TD50 [7]: 100 mg/kg | ED50 [8]: > 300 mg/kg

COC[C@H](NC(C)=O)C(=O)NCc1ccc(C=O)cc1
Activity [1]: inactive | Activity [3]: inactive | Activity [4]: inactive | Activity [5]: inactive | TD50 [7]: > 300 mg/kg | ED50 [8]: > 300 mg/kg

COC[C@@H](NC(C)=O)C(=O)NCc1ccc(C(C)(C)C)cc1
Activity [1]: inactive | TD50 [2]: > 30 mg/kg | Activity [3]: inactive | Activity [4]: inactive | Activity [5]: inactive | ED50 [6]: > 30 mg/kg | TD50 [7]: 100 mg/kg | ED50 [8]: 100 mg/kg

CCc1ccc(CNC(=O)[C@H](COC)NC(C)=O)cc1
Activity [1]: inactive | TD50 [2]: > 30 mg/kg | Activity [3]: inactive | Activity [4]: inactive | Activity [5]: inactive | ED50 [6]: > 30 mg/kg | TD50 [7]: 100 mg/kg | ED50 [8]: 100 mg/kg

COC[C@@H](NC(C)=O)C(=O)NCc1ccccc1F
Activity [1]: inactive | TD50 [2]: > 30 mg/kg | Activity [3]: inactive | Activity [4]: inactive | Activity [5]: inactive | ED50 [6]: 11 mg/kg | TD50 [7]: 100 mg/kg | ED50 [8]: 10 mg/kg | PI [9]: >2.7

COC[C@@H](NC(C)=O)C(=O)NCc1ccc(-c2ccccc2)cc1
Activity [1]: inactive | TD50 [2]: 49 mg/kg | Activity [3]: inactive | Activity [4]: inactive | Activity [5]: inactive | ED50 [6]: 2 mg/kg | TD50 [7]: 11 mg/kg | ED50 [8]: 8 mg/kg | PI [9]: >25

COC[C@H](NC(C)=O)C(=O)NCc1ccc(C#C[Si](C)(C)C)cc1
Activity [1]: inactive | TD50 [2]: > 30 mg/kg | Activity [3]: inactive | Activity [4]: inactive | Activity [5]: inactive | ED50 [6]: > 30 mg/kg | TD50 [7]: 100 mg/kg | ED50 [8]: 30 mg/kg

C=Cc1ccc(CNC(=O)[C@H](COC)NC(C)=O)cc1
Activity [1]: inactive | Activity [3]: inactive | Activity [4]: inactive | Activity [5]: inactive | TD50 [7]: > 300 mg/kg | ED50 [8]: 100 mg/kg

COC[C@@H](NC(C)=O)C(=O)NCc1ccc(OC)cc1
Activity [1]: inactive | TD50 [2]: > 500 mg/kg | Activity [3]: inactive | Activity [4]: inactive | Activity [5]: inactive | ED50 [6]: 28 mg/kg | TD50 [7]: 100 mg/kg | ED50 [8]: 30 mg/kg | PI [9]: >18

COC[C@@H](NC(C)=O)C(=O)NCc1ccc(CN)cc1.Cl
Activity [1]: inactive | Activity [3]: inactive | Activity [4]: inactive | Activity [5]: inactive | TD50 [7]: > 300 mg/kg | ED50 [8]: > 300 mg/kg

COC[C@@H](NC(C)=O)C(=O)NCc1ccc(C(F)(F)F)cc1
Activity [1]: inactive | TD50 [2]: > 280 mg/kg | Activity [3]: inactive | Activity [4]: inactive | Activity [5]: inactive | ED50 [6]: 4.9 mg/kg | TD50 [7]: 100 mg/kg | ED50 [8]: 10 mg/kg | PI [9]: >57

COC[C@@H](NC(C)=O)C(=O)NCc1ccc(C#CC(C)(C)C)cc1
Activity [1]: inactive | Activity [3]: inactive | Activity [4]: inactive | Activity [5]: inactive | TD50 [7]: 30 mg/kg | ED50 [8]: > 300 mg/kg

COC[C@H](NC(C)=O)C(=O)NCc1ccc(C#N)cc1
Activity [1]: inactive | TD50 [2]: > 30 mg/kg | Activity [3]: inactive | Activity [4]: inactive | Activity [5]: inactive | ED50 [6]: > 30 mg/kg | TD50 [7]: > 300 mg/kg | ED50 [8]: 100 mg/kg

COC[C@@H](NC(C)=O)C(=O)NCc1ccc(CNC(=O)OC(C)(C)C)cc1
Activity [1]: inactive | Activity [3]: inactive | Activity [4]: inactive | Activity [5]: inactive | TD50 [7]: > 300 mg/kg | ED50 [8]: > 300 mg/kg

CC#Cc1ccc(CNC(=O)[C@@H](COC)NC(C)=O)cc1
Activity [1]: inactive | Activity [3]: inactive | Activity [4]: inactive | Activity [5]: inactive | TD50 [7]: 30 mg/kg | ED50 [8]: 10 mg/kg

COC[C@@H](NC(C)=O)C(=O)NCc1ccc(N)cc1
Activity [1]: inactive | Activity [3]: inactive | Activity [4]: inactive | Activity [5]: inactive | TD50 [7]: > 300 mg/kg | ED50 [8]: > 300 mg/kg

C#Cc1ccc(CNC(=O)[C@H](COC)NC(C)=O)cc1
Activity [1]: inactive | Activity [3]: inactive | Activity [4]: inactive | Activity [5]: inactive | TD50 [7]: > 300 mg/kg | ED50 [8]: > 300 mg/kg

COC[C@@H](NC(C)=O)C(=O)NCc1ccc(CCCO)cc1
Activity [1]: inactive | Activity [3]: inactive | Activity [4]: inactive | Activity [5]: inactive | TD50 [7]: > 300 mg/kg | ED50 [8]: > 300 mg/kg

COC[C@@H](NC(C)=O)C(=O)NCc1ccc([N+](=O)[O-])cc1
ED50 [8]: 100 mg/kg

COC[C@@H](NC(C)=O)C(=O)NCc1ccc(C#C[Si](C)(C)C)cc1
Activity [1]: inactive | Activity [3]: inactive | Activity [4]: inactive | Activity [5]: inactive | TD50 [7]: 3 mg/kg | ED50 [8]: > 3 mg/kg

COC[C@@H](NC(C)=O)C(=O)NCc1ccc(C(=O)O)cc1
Activity [1]: inactive | Activity [3]: inactive | Activity [4]: inactive | Activity [5]: inactive | TD50 [7]: > 300 mg/kg | ED50 [8]: > 300 mg/kg

CCC1(c2ccccc2)C(=O)NC(=O)NC1=O
Activity [1]: inactive | Activity [3]: inactive | Activity [4]: inactive | Activity [5]: inactive

COC[C@@H](NC(C)=O)C(=O)NCc1ccc(N=C=S)cc1
ED50 [8]: 24 mg/kg

COC[C@@H](NC(C)=O)C(=O)NCc1ccc(C=O)cc1
Activity [1]: inactive | Activity [3]: inactive | Activity [4]: inactive | Activity [5]: inactive | TD50 [7]: > 300 mg/kg | ED50 [8]: > 300 mg/kg

COC[C@H](NC(C)=O)C(=O)NCc1ccccc1
Activity [1]: inactive | TD50 [2]: > 30 mg/kg | Activity [3]: inactive | Activity [4]: inactive | Activity [5]: inactive | TD50 [7]: > 300 mg/kg

COC[C@@H](NC(C)=O)C(=O)NCc1ccc(C(C)C)cc1
Activity [1]: inactive | TD50 [2]: > 30 mg/kg | Activity [3]: inactive | Activity [4]: inactive | Activity [5]: inactive | ED50 [6]: > 30 mg/kg | TD50 [7]: 100 mg/kg | ED50 [8]: 10 mg/kg

COC[C@@H](NC(C)=O)C(=O)NCc1ccccc1OC(F)(F)F
Activity [1]: inactive | TD50 [2]: > 500 mg/kg | Activity [3]: inactive | Activity [4]: inactive | Activity [5]: inactive | ED50 [6]: 23 mg/kg | TD50 [7]: 100 mg/kg | ED50 [8]: 30 mg/kg | PI [9]: >22
